We go through 95 compounds from PubChem BioAssay AID504383 (The Scripps Research Institute Molecular Screening Center, 2011).

Out of some 2,500 compounds screened, about 1,200 (48%) were called active.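 Rule for the calls: active = mean activation above the low control average plus 3 SD, as set in the primary screen (cut at about 12% in these data); inactive = the rest.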 The set was probably picked from earlier hits. The list shows a part of the results.

In this assay the target is Troponin I, cardiac muscle (Homo sapiens) + Troponin T, cardiac muscle (Homo sapiens) + Troponin C, slow skeletal and cardiac muscles (Homo sapiens) (UniProt P19429+P45379+P63316). Nature of the assay: calcium sensitizers of cardiac thin filaments – biochemical, IANBD-TnC fluorescence, triplicate, confirmation (AID 504383).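 Note: 0% = DMSO at 0.472 mM calcium and 100% = DMSO at 2.9 mM calcium.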 As to conditions: IANBD-labeled cardiac RTF, Ca2+ sensitivity fluorescence; at 7.2 µM; hits give high values; scaled from EC20 to saturating calcium; tested at EC20 calcium, 0.472 mM. The method, boiled down: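 Assay system: labelled regulated thin filaments / Timing: 15 min at 25 °C / Detection: fluorescence intensity of labelled filaments / Measure: fluorescence gain scaled between EC20 and EC100 calcium controls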
For the compound `CN1CCC/C1=C/C=C1\SC(=S)NC1=O`, the activation was 4.23% (inactive).
Turning to `O=C1C=C(NCc2ccco2)CC(c2ccc(Cl)cc2)C1` (stereo not given), the activation was 4.86% (inactive).
The value for `COCCNC(=O)[C@H]1C[C@@H]1[C@H](NP(=O)(c1ccccc1)c1ccccc1)c1ccccc1` was 3770% (active); that for `Cc1ccccc1C(=O)c1cccn1CC(=O)NCCCN1CC(C)CC(C)C1` (stereo not given) was 5.75% (inactive); that for `CCN(C(=O)c1cnc(NC(C)C)cc1C(F)(F)F)c1ccc(Cl)cc1` was 4.41% (inactive).
The value for `O=S(=O)(/C=C/c1ccccc1)N1CCc2ccccc2C1` was 11.1% (inactive); that for `COc1ccc(N2CCN(C(=O)c3ccc(OCC4CCCO4)cc3)CC2)cc1` (stereo not given) was 71% (active); that for `CCN(CC)c1ccc2cc(C=O)c(=O)oc2c1` was 17% (active).
The value for `Oc1[nH]c2ccccc2c1N=Nc1ccccc1Cl` was 4.59% (inactive); that for `O=C1S/C(=C\c2ccc(N3CCOCC3)o2)C(=O)N1c1ccccc1` was 62.9% (active); that for `O=C1NC2=C(C(=O)CCC2)C(c2ccccc2Cl)N1` (stereo not given) was 10.3% (inactive).
On to `Cc1nnc(N2CCOCC2)c2nn(-c3cccc(Cl)c3)c(C)c12`, for which the activation is 4.95% (inactive).
For the compound `Nc1nc2ccccc2n1CCOc1ccc(Br)cc1`, the activation was 12.1% (active).
Turning to `CCOc1ccc(CCNC(=O)C2CCCN(S(=O)(=O)N3CCOCC3)C2)cc1OCC` (stereo not given), the activation was 15.7% (active).
Under `CCN(CC)c1ccc2cc(C(=O)Nc3ccccn3)c(=O)oc2c1` stands 7.83% (inactive); under `Brc1ccc(-c2cnnc(N3CCCC3)n2)cc1`, 184% (active); under `CC(=O)c1ccc2noc(-c3ccc(C)cc3)c2c1`, 6.52% (inactive).
The value for `O=C(NC(=S)Nc1ccc2oc(=O)ccc2c1)c1ccco1` was 90.7% (active); that for `CC(OC(=O)c1c2c(nc3ccccc13)/C(=C\c1ccc3c(c1)OCO3)CCC2)C(=O)Nc1ccc(S(N)(=O)=O)cc1` (stereo not given) was 3.14% (inactive).
Turning to `Nc1c(C(=O)C2CC2)sc2nc(-c3cccs3)cc(C(F)(F)F)c12`, the activation was 18.1% (active).
Under `Nc1nc(NCCCN2CCOCC2)nc(Nc2cccc(Cl)c2)c1[N+](=O)[O-]` stands 5.57% (inactive); under `CCOc1ccc(N=C2NC(=O)S/C2=C\c2ccc(N(C)C)cc2)cc1`, 5340% (active); under `Cc1c(C(=O)NCc2ccc3c(c2)cc(C)n3C)cccc1[N+](=O)[O-]`, 8.1% (inactive).
Under `CN1C(=O)c2cccc3c(N(C)C)ccc(c23)C1=O` stands 223% (active).
Under `O=C(/C=C/c1ccccc1)N/C(=C/c1ccccc1)C(=O)NCCCO` stands 9.8% (inactive); under `Cc1cc(S(=O)(=O)Cc2noc(-c3c(C)noc3C)n2)c(C)cc1Cl`, 5.06% (inactive).
Take `COc1ccc(S(=O)(=O)N(CC(C)C)C2CCS(=O)(=O)C2)cc1OC` (stereo not given): the activation is 17.1% (active).
The value for `CC1(C)CC(=O)C(CC2CCCCC2=O)C(=O)C1` (stereo not given) was 15.2% (active); that for `O=c1[nH]ncc2c3ccccc3n(Cc3cccc(Cl)c3)c12` was -2.41% (inactive); that for `COc1cc(/C=N\NC(=O)CC(=O)NCCc2ccccc2)ccc1O` was 7.55% (inactive).
The value for `CCCCCCCC(=O)Nc1ccc(S(=O)(=O)Nc2nccs2)cc1` was 39.1% (active); that for `CCCn1c(N2CCN(CC(=O)c3c[nH]c4ccccc34)CC2)nc2c1c(=O)[nH]c(=O)n2C` was 8.31% (inactive).
For the compound `Cc1ccc(S(=O)(=O)N2CCOCC2)cc1C(=O)N1C(=O)c2cccc(N)c2C1=O`, the activation was 8.84% (inactive).
Under `Cc1cc(C=C2C(=O)c3ccccc3C2=O)c(C)n1-c1ccc(Cl)cc1` stands 13.3% (active).
As for `Cn1c(/C(C#N)=C/c2ccc(-c3ccc(S(N)(=O)=O)cc3)o2)nc2ccccc21`, the activation was 9.43% (inactive).
`CCOC(=O)c1c(NCC(C)C)c2ccccc2[nH]c1=O`: the activation was 183% (active).
`Clc1ccc(-c2cn3nc4c(nc3n2)CCCC4)cc1`: the activation is 9.46% (inactive).
`CN(C)c1ccc(/C=C/C(=O)c2cc(Cl)ccc2O)cc1`: the activation was 5.68% (inactive).
Under `Cc1cc(C=C2C(=O)CCCC2=O)c(C)n1-c1ccccc1` stands 3.1% (inactive); under `Cc1ccc(Cn2nc(C)c(NC(=O)C3(C)CC3(Br)Br)c2C)cc1` (stereo not given), 17.1% (active).
The value for `COc1ccc(CNS(=O)(=O)c2cc(-c3cc(C)no3)ccc2OC)cc1OC` was 24.2% (active).
The value for `Cc1ccc(C(C(=O)NC2CCCC2)N(C(=O)Cc2cccs2)c2cccc(C)c2C)o1` (stereo not given) was 7.72% (inactive).
On to `CNc1ccc2c3c(cccc13)C(=O)N(C)C2=O`, for which the activation was 44.4% (active).
Under `CCCCN(C(=O)c1ccc2c(c1)OCCO2)c1c(N)n(CCCC)c(=O)[nH]c1=O` stands 3.97% (inactive); under `Cc1ccc(C(=O)Nc2ccc3c(c2)ncn3C)cc1`, 27.7% (active).
Regarding `Cc1cccn2c(=O)c3cc(C#N)c(=NC(=O)c4cccs4)n(CCCOC(C)C)c3nc12`, the activation is 4.3% (inactive).
The value for `Cc1cccc(N2CCN(C(=O)Cn3nc(Cc4ccncc4)c4ccccc4c3=O)CC2)c1C` was 25.3% (active); that for `O=C(Cn1c(=O)c(=O)n(Cc2ccccc2)c2ccc(Cl)cc21)Nc1ccc(F)cc1F` was 1.32% (inactive); that for `Cc1ccc2oc3c(SCc4nc5ccccc5[nH]4)nc(C)nc3c2c1` was 21.2% (active).
On to `COC(=O)c1cnn2c(C(F)(F)F)cc(-c3ccco3)nc12`, for which the activation was 4.76% (inactive).
The value for `CC(=O)Oc1ccc(NC(=O)Cc2ccccc2)c(C(=O)O)c1` was 34.2% (active); that for `O=C(/C=C/c1ccccc1[N+](=O)[O-])Nc1cccnc1` was 5.57% (inactive).
The value for `COc1ccc(C(=O)Nc2ccccc2-c2ccccc2)cc1Cl` was 11% (inactive); that for `O=C(N/N=C/c1ccc([N+](=O)[O-])cc1)c1cc(-c2ccc3c(c2)OCO3)n[nH]1` was 0.5% (inactive).
Under `CC(C)OC(=O)CC(=O)CSc1nc(-c2ccc(F)cc2)cc(-c2ccccc2)c1C#N` stands 38.9% (active); under `C[C@H](CO)N1C[C@H](C)[C@@H](CN(C)S(=O)(=O)c2cccs2)Oc2c(NC(=O)Nc3ccc4c(c3)OCO4)cccc2C1=O`, 9.29% (inactive); under `COc1cc(/C=C2\SC(=Nc3ccc(Cl)c(C(=O)O)c3)NC2=O)c(Br)c(Br)c1O`, 54% (active).
As for `O=S(=O)(CCN(CCS(=O)(=O)C(F)(F)F)CC1CCCO1)C(F)(F)F` (stereo not given), the activation was 17.5% (active).
The value for `Cc1cc(C(=O)COc2cccc3cccnc23)c(C)n1C` was 60.1% (active); that for `COc1ccc(OC)c(S(=O)(=O)N2CCC(C(=O)NCc3ccccn3)CC2)c1` was 7.51% (inactive); that for `O=C1NC(=Nc2ccccc2Cl)S/C1=C\c1cc([N+](=O)[O-])ccc1O` was 20.8% (active).
Under `Cc1cc(N2CCN(c3nc(-c4ccc([N+](=O)[O-])cc4)cs3)CC2)c2ccccc2n1` stands 14.9% (active); under `CCN(CC)c1ccc(/C=C2\C(=N)N3N=C(CC(=O)N4CCOCC4)SC3=NC2=O)cc1`, 16.5% (active); under `O=c1oc2cc(O)ccc2cc1-c1nc2c(s1)CCc1ccccc1-2`, 7.71% (inactive).
Take `CCCN1C(=O)/C(=C\C=C2\N(CC)c3ccccc3C2(C)C)SC1=S`: the activation is 10.1% (inactive).
The value for `Oc1[nH]c2ccccc2c1N=Nc1ccc(F)cc1` was 109% (active); that for `CN(C)c1ccc(/C=C2\N=C(C(C)(C)C)OC2=O)cc1` was 7.46% (inactive); that for `c1ccc(-c2cn3nc4c(nc3n2)CCCC4)cc1` was 48.2% (active).
The value for `N#Cc1cccc(NC(=S)Nc2ccccc2)c1` was 6.24% (inactive); that for `COc1ccc(C2CC(c3ccncc3)=NN2c2ccc(S(N)(=O)=O)cc2)cc1` (stereo not given) was 13.1% (active); that for `CN(C)c1ccc(/C=C2\Oc3ccc(C#Cc4cccc(N)c4)cc3C2=O)cc1` was 4.36% (inactive).
Under `CCc1ccc(C(=O)NNc2ccccc2F)cc1` stands 7.76% (inactive); under `COc1ccc(-c2c3c(=O)n(C)c(=O)n(C)c3cn2-c2cccc(OC)c2)cc1`, 1.1% (inactive); under `Cn1cc(/C=C2\SC(=S)N(NC(=O)c3ccccc3)C2=O)c2ccccc21`, 40.9% (active).
Regarding `O=C(O)c1ccccc1/C=N/NC(=S)NC1CCCCC1`, the activation is 5.68% (inactive).
Under `CCCN1CC=C2C(C#N)=C(N)C(C#N)(C#N)C(c3cccc(OC)c3OC)C2C1` (stereo not given) stands 0.08% (inactive); under `Cc1nc(NC(=O)c2ccccc2[N+](=O)[O-])sc1C(=O)N(C)C`, 11.2% (inactive).
Under `CC(=O)c1cc(NC(=O)c2ccc(C)cc2)c(=O)oc1/C=C/N(C)C` stands 54.1% (active); under `Cc1cc(N2C(=O)C(O)=C(C(=O)c3cccs3)C2c2ccc(F)cc2)no1` (stereo not given), 23.8% (active); under `COc1ccc(C2NN=C(c3c[nH]c4ccccc34)C2O)cc1` (stereo not given), 36.2% (active).
Consider `CN(C)c1ccc(/C=C/C(=O)c2cccc(Br)c2)cc1`, for which the activation is 9.43% (inactive).
The value for `CCOC(=O)/C(=C/C=C1\Sc2cc(OCC)c(OCC)cc2N1CC)C(C)=O` was 40% (active); that for `O=C(NCC(=O)N(Cc1cccs1)C(C(=O)NC1CCCCC1)c1ccncc1)c1ccco1` (stereo not given) was 3.25% (inactive); that for `N#C/C(=C\c1ccccn1)c1nc2ccccc2s1` was 14.5% (active).
Under `COc1ccc(OC)c(/C=N/N=C(\N)c2nonc2N)c1` stands 18.5% (active); under `COc1ccccc1Nc1ncc(C(=O)N2CCC(C(N)=O)CC2)c2ccccc12`, 10.5% (inactive); under `Nc1ccc2c(c1)C/C(=C/c1ccco1)C2=O`, 22% (active).
The value for `O=C(COC(=O)C1(c2ccc(F)cc2)CCCC1)N1CCN(C(=O)c2ccco2)CC1` was 3.96% (inactive).
For `CCOc1ccccc1-c1c2cc(O)c(=O)cc-2oc2cc(O)c(O)cc12`, the activation was 8.3% (inactive).
Under `Cc1cc(/C=C2\SC(=S)N(Cc3ccco3)C2=O)c(C)n1-c1ccccc1` stands 17.4% (active).
The value for `Cc1cn(COC/C=C/c2ccccc2)c(=O)[nH]c1=O` was 81.1% (active); that for `O=C1S/C(=C/c2ccc(N3CCOCC3)o2)C(=O)N1Cc1c(F)cccc1Cl` was 17.9% (active); that for `C=CCNC(=S)N(CC=C)C1CCS(=O)(=O)C1` (stereo not given) was 6.54% (inactive).
With `CCC(C)[C@H](NC(=O)N1CCC(C)CC1)C(=O)OC` (stereo not given in full), the activation was 11.1% (inactive).
The value for `C/C(=C\C=C(C#N)C#N)c1cc(C#N)c(N)o1` was 16.3% (active).
